Laboratory results: ChEMBL document CHEMBL1121744, “Synthesis and antihypertensive activity of a series of 8-substituted 1-oxa-3,8-diazaspiro[4.5]decan-2-ones” (J Med Chem, 1981)
“And” between values parts separate entries of the source, which are not always exact repeats. Equal entries are not always repeated.

What was measured:
Rattus norvegicus [1] = test: Antihypertensive activity as percentage fall in systolic blood pressure in spontaneously hypertensive rats after a period of 3 h for a dose of 50 mg/kg; assay type: functional, organism-based; set-up: dose 50 mg/kg; settings: Artery
Procedure, shortened: (§1)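 Male Okamoto-Aoki SHR, trained, in groups of four matched for mean systolic pressure; one group per run received water vehicle. Oral dosing in water (0.1 mL per 10 g) on two consecutive mornings. After the day-2 dose, rats were restrained at 30.0 ± 1.0 °C. Systolic pressure was read by tail cuff (inflated to 300 mmHg, first pulse) at 1–4 h. % fall is versus the untreated control group, by 1-tail t test (p ≤ 0.05).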

Rattus norvegicus [2] = test: Antihypertensive activity as percentage fall in systolic blood pressure in spontaneously hypertensive rats after a period of 2 hr for a dose of 50 mg/kg; assay type: functional, organism-based; set-up: dose 50 mg/kg; settings: Artery; procedure, shortened: as §1
Rattus norvegicus [3] = test: Antihypertensive activity as percentage fall in systolic blood pressure in spontaneously hypertensive rats after a period of 1 hr for a dose of 50 mg/kg po; assay type: functional, organism-based; set-up: dose 50 mg/kg; settings: Artery; procedure, shortened: as §1
Rattus norvegicus [4] = test: Antihypertensive activity as percentage fall in systolic blood pressure in spontaneously hypertensive rats after a period of 4 hr for a dose of 50 mg/kg; assay type: functional, organism-based; set-up: dose 50 mg/kg; settings: Artery; procedure, shortened: as §1
[5] = Distribution coefficient between 1-Octanol and phosphate buffer at pH7.4; assay type: physicochemical; settings: 1-octanol/phosphate buffer, pH 7.4
Procedure, shortened: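 Octanol/buffer distribution measured at pH 7.4 in phosphate with sodium chloride. Either HPLC (0.004 M) or shake flask.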

Rattus norvegicus [6] = test: Antihypertensive activity as percentage fall in systolic blood pressure in spontaneously hypertensive rats after a period of 1 hr for a dose of 50 mg/kg; assay type: functional, Artery; procedure, shortened: as §1
Rattus norvegicus [7] = test: Percentage fall in systolic blood pressure in spontaneously hypertensive rats after 2 hr following 50 mg/kg p.o.; assay type: functional, Artery; settings: route oral; procedure, shortened: as §1
Rattus norvegicus [8] = test: Percentage fall in systolic blood pressure in spontaneously hypertensive rats after 3 h following 50 mg/kg p.o.; assay type: functional, Artery; settings: route oral; procedure, shortened: as §1

SMILES	Decrease in blood pressure (Rattus norvegicus [1])	Decrease in blood pressure (Rattus norvegicus [2])	Decrease in blood pressure (Rattus norvegicus [3])	Decrease in blood pressure (Rattus norvegicus [4])	logD [5]	Decrease in blood pressure (Rattus norvegicus [6]) [%]	Decrease in blood pressure (Rattus norvegicus [7]) [%]	Decrease in blood pressure (Rattus norvegicus [8]) [%]	Decrease in blood pressure (Rattus norvegicus [7]; 50 mg/kg)
CCCN1CC2(CCN(CC(O)COc3ccccc3OC)CC2)OC1=O (stereo unspecified)	Not significant	Not significant	Not significant	Not significant					
O=C1NC(Cc2ccccc2)C2(CCN(CC(O)C3COc4ccccc4O3)CC2)O1 (stereo unspecified)	Not significant	Not significant	Not significant	Not significant	2.41				
CC1NC(=O)OC12CCN(CCc1c[nH]c3ccccc13)CC2 (stereo unspecified)	Not significant	Not significant		Not significant	1.43	18			
CCC1N(C)C(=O)OC12CCN(CCc1c[nH]c3ccccc13)CC2 (stereo unspecified)	Not significant	Not significant	Not significant	Not significant	2.14				
CCC1CN(CCc2c[nH]c3ccccc23)CCC12CNC(=O)O2 (stereo unspecified)	Not significant			Not significant	2.01	16	19		
CCCC1CN(CCc2c[nH]c3ccccc23)CCC12CNC(=O)O2 (stereo unspecified)	Not significant	Not significant		Not significant	2.42	21			
CCCN1CC2(CCN(CC(O)C3COc4ccccc4O3)CC2)OC1=O (stereo unspecified)	Not significant	Not significant	Not significant	Not significant					
CCCCC1NC(=O)OC12CCN(CCc1c[nH]c3ccccc13)CC2 (stereo unspecified)				Not significant		24	14	15	
COc1ccccc1OCC(O)CN1CCC2(CC1)CN(C(C)C)C(=O)O2 (stereo unspecified)	Not significant	Not significant	Not significant	Not significant					
CCN1CC2(CCN(CC(O)COc3ccccc3OC)CC2)OC1=O (stereo unspecified)	Not significant	Not significant		Not significant		11			
CCCCN1CC2(CCN(CCc3c[nH]c4ccccc34)CC2)OC1=O	Not significant	Not significant	Not significant	Not significant					
O=C1OC2(CCN(CC(O)C3COc4ccccc4O3)CC2)CN1c1ccccc1 (stereo unspecified)	Not significant	Not significant		Not significant		16			
COc1ccccc1OC[C@H](O)CN1CCC2(CC1)CN(C)C(=O)O2	Not significant			Not significant		10	5		
CC(C)C1NC(=O)OC12CCN(CCc1c[nH]c3ccccc13)CC2 (stereo unspecified)	Not significant			Not significant		26	17		
CCCCN1CC2(CCN(CC(O)COc3ccccc3OC)CC2)OC1=O (stereo unspecified)	Not significant	Not significant	Not significant	Not significant					
COc1ccccc1OCC(O)CN1CCC2(CC1)CNC(=O)O2 (stereo unspecified)	Not significant	Not significant	Not significant	Not significant	0.69				
O=C1OC2(CCN(CCc3c[nH]c4ccccc34)CC2)CN1CCc1ccccc1	Not significant	Not significant	Not significant	Not significant	2.95				
COc1ccccc1OC[C@@H](O)CN1CCC2(CC1)CN(C)C(=O)O2						25		10	16% and 13%
O=C1OC2(CCN(CCc3c[nH]c4ccccc34)CC2)CN1Cc1ccccc1	Not significant	Not significant	Not significant	Not significant	2.91				
CCC1NC(=O)OC12CC[N+](C)(CCc1c[nH]c3ccccc13)CC2.[I-] (stereo unspecified)	Not significant	Not significant		Not significant		20			
O=C1OC2(CCN(CC(O)C3COc4ccccc4O3)CC2)CN1CCc1ccccc1 (stereo unspecified)	Not significant	Not significant		Not significant	2.79	14			
CCCC1NC(=O)OC12CCN(CCc1c[nH]c3ccccc13)CC2 (stereo unspecified)				Not significant	2.31	36	12	16	
CC(C)CC1NC(=O)OC12CCN(CCc1c[nH]c3ccccc13)CC2 (stereo unspecified)				Not significant		27		22	
COc1ccccc1OCC(O)CN1CCC2(CC1)CN(CCc1ccccc1)C(=O)O2 (stereo unspecified)	Not significant	Not significant	Not significant	Not significant					
COCCN1CC2(CCN(CCc3c[nH]c4ccccc34)CC2)OC1=O	Not significant	Not significant		Not significant		21			
CCCN1CC2(CCN(CCc3c[nH]c4ccccc34)CC2)OC1=O	Not significant	Not significant		Not significant	2.36	14			
O=C1NC(c2ccccc2)C2(CCN(CCc3c[nH]c4ccccc34)CC2)O1 (stereo unspecified)	Not significant	Not significant	Not significant	Not significant	2.61				
O=C1NC(c2ccccc2)C2(CCN(CC(O)C3COc4ccccc4O3)CC2)O1 (stereo unspecified)	Not significant	Not significant	Not significant	Not significant	2.41				
O=C1OC2(CCN(CC(O)C3COc4ccccc4O3)CC2)CN1Cc1ccccc1 (stereo unspecified)	Not significant	Not significant	Not significant	Not significant					
CCCCN1CC2(CCN(CC(O)C3COc4ccccc4O3)CC2)OC1=O (stereo unspecified)	Not significant	Not significant	Not significant	Not significant					
